High-throughput results as filed in PubChem.
An excerpt weighted towards active compounds, which were near 3.5% of everything screened.
MrgX1 antag: antagonists of human MrgX1 receptor | hit rate 1.3% among 310,000 | B-score at 10 µM | Q96LB2 | MRGX1-HEK293 calcium flux, Fluo-4, BAM8-22 antagonism; hits give low values | AID 588676;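 active means calcium-response B-score plate-corrected more than 3 library SD below zero, starting fluorescence within 5 deviations, no agonist response on first addition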;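 further: peak minus trough fluorescence over baseline after final BAM8-22 challenge near maximal dose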
Target sequence (Q96LB2 whole entry, looked up): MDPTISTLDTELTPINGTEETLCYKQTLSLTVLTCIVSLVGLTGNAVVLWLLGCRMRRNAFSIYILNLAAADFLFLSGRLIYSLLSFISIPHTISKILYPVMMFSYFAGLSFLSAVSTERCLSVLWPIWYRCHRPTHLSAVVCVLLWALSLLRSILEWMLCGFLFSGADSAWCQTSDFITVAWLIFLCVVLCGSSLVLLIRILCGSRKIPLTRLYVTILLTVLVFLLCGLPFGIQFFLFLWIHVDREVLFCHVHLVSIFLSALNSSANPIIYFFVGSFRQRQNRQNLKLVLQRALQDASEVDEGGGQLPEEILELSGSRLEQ
RGS4 block: inhibitors of human RGS4; P49798; HEK293 M3R/RGS4 inducible, Fluo-4 calcium flux; hits give high values; triggered by carbachol at its EC20; B-score at 10 µM; hit rate 0.45% among 310,000; AID 463165;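 active means B-score, a plate-corrected calcium signal, over three deviations above library mean, with baseline fluorescence within five deviations of library mean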;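 further: RGS4 expression induced by doxycycline in cells with stable M3 receptor; B-score is computed from the integrated fluorescence ratio over baseline after carbachol; higher B-score means a larger calcium signal and so more RGS4 inhibition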
Target sequence (P49798 whole entry, looked up): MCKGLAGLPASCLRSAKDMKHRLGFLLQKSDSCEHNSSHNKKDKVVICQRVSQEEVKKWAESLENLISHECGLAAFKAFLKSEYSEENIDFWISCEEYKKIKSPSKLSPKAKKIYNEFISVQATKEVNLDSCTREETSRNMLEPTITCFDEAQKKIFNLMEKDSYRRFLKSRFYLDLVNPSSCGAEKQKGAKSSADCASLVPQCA
RGS4 pot: potentiators or activators of RGS4; AID 463111; B-score at 10 µM; HEK293 M3R/inducible RGS4, carbachol calcium flux Fluo4; hits give low values; hit rate 0.92% among 310,000;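 active means B-score of the integrated calcium signal more than 4 SD below the library mean, with starting fluorescence not abnormally high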;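 further: negative B-score means reduced calcium response which marks RGS4 activation or potentiation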
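Reagent: ECmax carbachol challenge; Test system: M3R-expressing HEK293 line, RGS4 induced by doxycycline; Schedule: overnight RGS4 induction, 30 min dye load 37 °C, 20 min compound RT; Detection: calcium dye Fluo4 fluorescence; Read-out: Agonist-evoked peak-minus-minimum fluorescence over baseline, integrated ratio, B score.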
MrgX1 agonist: agonists of human MrgX1 receptor. Q96LB2. hit rate 0.44% among 310,000. B-score at 10 µM. MrgX1-HEK293 cells, Fluo-4 calcium fluorescence, agonist mode; hits give high values;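 active means calcium response B-score plate-corrected fluorescence ratio at least 3 library SD, with starting fluorescence B-score inside 5 SD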
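System: HEK293 cells stably expressing human MrgX1 receptor; Dosing: test compound in the initial addition of three; Schedule: overnight plating, then 30 min 37 °C plus 30 min room-temperature dye loading; Detection: kinetic calcium dye fluorescence, Fluo-4 NW; Controls: per-plate positive and negative controls for Z′ factor.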
MrgX1 PAM: allosterically activates human MrgX1 receptor signaling; Q96LB2; MrgX1-HEK293, Fluo-4 calcium flux, FDSS; hits give high values; B-score at 10 µM; hit rate 0.63% among 310,000; AID 588675;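 active means plate-corrected calcium response at least 3 library SD above typical, normal starting fluorescence, not activating the receptor alone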;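 further: compound read alongside a low EC10 to EC30 dose of BAM8-22 agonist; peak minus trough fluorescence over baseline measured at the second addition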
RGS4 activ val: confirmation of RGS4 activators. hit rate 89% among 1,100. inhibition, % at 10 µM. HEK293 M3R/RGS4 inducible, carbachol calcium flux Fluo4. shares compounds with RGS4 pot. AID 602282;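 active means inhibition above 3 SD of the buffer control wells, cut at about 41% in these data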;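 further: signal is the integrated peak-minus-minimum Fluo4 fluorescence over baseline ratio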
M3R Ca counter: counter-screen for RGS4 activators: effect in non-induced cells. shares compounds with RGS4 pot. HEK293 M3R non-induced RGS4, Fluo4 calcium flux; after carbachol challenge at its EC90. inhibition, % at 10 µM. hit rate 82% among 1,100;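 active means inhibition exceeding 3 SD of buffer-only control wells, cut at about 26% in these data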;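 further: percent drop in integrated peak-minus-baseline over baseline Fluo4 ratio after carbachol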
* hit, by the source's call; i = inactive; . = no result given.

SMILES | MrgX1 antag | RGS4 block | RGS4 pot | MrgX1 agonist | MrgX1 PAM | RGS4 activ val | M3R Ca counter
Cc1ccc(Cl)cc1NC1=NC(=S)N(C(C)C)C12CCCCC2 | i | i | -8.3* | i | i | 80* | 41*
CCN(c1ccccc1)S(=O)(=O)c1ccc(OC)c(NC(=O)CCc2nc3ccccc3c(=O)[nH]2)c1 | i | i | -7.9* | i | i | 85* | 56*
Cc1nn(-c2ccc(N3CCCCC3)nn2)c(C)c1CCC(=O)Nc1ccc(F)c(F)c1 | i | i | -8.5* | i | i | 64* | 49*
COc1cccc2cc(C(=O)OCc3ccccc3)c(=O)oc12 | i | i | i | i | i | . | .
COc1cc(CN2CCN(C(c3ccccc3)c3ccccc3)CC2)cc(OC)c1OC | i | i | -8.9* | i | i | 86* | 30*
COc1ccc(C(=O)/C=C2/C(=O)Nc3ccccc32)c(OC)c1 | i | i | i | i | i | . | .
Cc1ccc(O)c(NC(=S)NC(=O)C(C)C)c1 | i | i | i | i | i | . | .
CCCCCCCCc1nc(SCC(C)=O)n[nH]1 | i | i | i | i | i | . | .
COc1cc(C(=O)NCC(=O)OCc2ccccc2Cl)cc(OC)c1OC | i | i | i | i | i | . | .
CCOC(=O)Nc1ccc2c(c1)N(C(=O)C(C)N1CCCC1)c1ccccc1CC2 (stereo not given) | i | i | -7.9* | i | i | 86* | 84*
CN1CCN(C2Cc3ccccc3Sc3ccc(Cl)cc32)CC1 (stereo not given) | i | . | . | i | i | . | .
Cc1cccc(N2CCN(C(=O)CCC(=O)N3Cc4ccccc4Oc4ncccc43)CC2)c1C | i | i | i | i | i | . | .
COc1ccc(-n2c3c(cc(C(=O)Nc4ccc(C)cc4)c2=O)C(=O)CCC3)cc1 | i | i | i | i | i | . | .
COc1ccc(Cc2nnc(NC(=O)c3ccccc3F)s2)cc1 | i | i | i | i | i | . | .
Cc1cc2ncn(C(=O)c3c(-c4ccccc4Cl)noc3C)c2cc1C | i | i | -11* | i | i | 94* | 79*
CCOC(=O)Cc1csc(NS(=O)(=O)c2ccc3ccccc3c2)n1 | i | i | i | i | i | . | .
COc1cccc(C(=O)Nc2cccc(-c3nnc(-c4ccccc4)o3)c2)c1 | i | i | -11* | i | i | 76* | 37*
Cc1cc(OCCCCCN2CCCC2)ccc1Cl | i | i | -9.5* | i | i | 80* | 27*
CCC(=O)OCCNc1cc(SCCC(=O)OC)c2nonc2c1[N+](=O)[O-] | i | i | i | i | i | . | .
Nc1ccc(OCCCc2c(N)nc(N)nc2N)cc1 | i | i | i | i | i | . | .
CCC(C)[C@H](NC(=O)NC1CCCc2ccccc21)C(=O)OC (stereo not given in full) | i | i | -8.3* | i | i | 0 | 0
Cc1cnc(NC(=O)c2ccc(-c3nc4ccccc4s3)o2)s1 | i | i | -9.7* | i | i | 79* | 32*
Cc1ccc(C(=O)N(CCc2ccccc2)Cc2ccccc2)cc1S(=O)(=O)N1CCCCC1 | i | i | -8.5* | i | i | 91* | 50*
O=C1C(NS(=O)(=O)c2cccs2)=C(N2CCN(Cc3ccccc3)CC2)C(=O)c2ccccc21 | i | i | -8.1* | i | i | 63* | 0
CC(C)C(=O)Nc1ccc(C(=O)NNC(=S)NC(=O)c2cccs2)cc1 | i | i | i | i | i | . | .
SMILES | MrgX1 antag | RGS4 block | RGS4 pot | MrgX1 agonist | MrgX1 PAM | RGS4 activ val | M3R Ca counter
Nc1nc(Nc2cccc(Cl)c2)nc(NCCO)c1[N+](=O)[O-] | i | i | i | i | i | . | .
O=C(c1cccc([N+](=O)[O-])c1)N1CC2C3C=CC(C3)C2C1 (stereo not given) | i | i | i | i | i | . | .
COc1ccc2nc3sc(C(=O)NCCCN4CCc5ccccc5C4)cc3cc2c1 | i | i | -8.2* | i | i | 74* | 84*
CCOC(=O)C1=C(C)N=C2SC(C)C(=O)N2C1c1cccc(F)c1 (stereo not given) | i | i | -8.1* | i | i | 0 | 0
Cc1ccc(C(=O)c2ccc([N+](=O)[O-])cc2)cc1 | i | i | i | i | i | . | .
O=C(CCSc1ccc(Br)cc1)c1ccc(O)cc1 | i | i | i | i | i | . | .
CC1CCC(C(C)C)C(OC(=O)C[n+]2cc(-c3ccc(Cl)cc3)n3c2CCCCC3)C1 (stereo not given) | i | i | -11* | i | i | 94* | 94*
Cc1ccc(S(=O)(=O)n2c(CN3CCCC(C)C3)nc3ccccc32)cc1 (stereo not given) | i | i | -10* | i | i | 60* | 84*
CCOC(=O)Cc1csc(NC(=O)Nc2ccc(Cl)cc2)n1 | i | i | i | i | i | . | .
COc1ccccc1C(=O)OCC(=O)Nc1ccc(OC(F)F)cc1 | i | i | i | i | i | . | .
Oc1ccc(Nc2nc(N3CCCC3)c3ccccc3n2)cc1 | i | i | -8.2* | i | i | 91* | 65*
CC(C)CC(=O)N(c1nnc(-c2cccnc2)s1)C1CCCC1 | i | i | i | i | i | . | .
CCOc1ccc2nc(NC(=O)C3(C)CC3(Br)Br)sc2c1 (stereo not given) | i | i | -8.1* | i | i | 68* | 84*
CCCNC(=S)N1CCC(C(=O)c2ccc(OC)cc2)CC1 | i | i | i | i | i | . | .
CCN(CC)CCCNC(=O)c1cc2c(Cl)nc3ccccc3c2s1 | i | i | -7.7* | i | i | 68* | 84*
CN(Cc1ccccc1O)CC1CCCN(CCc2ccc(Cl)cc2)C1 (stereo not given) | i | i | -10* | i | i | 94* | 73*
COc1ccc(C(=O)N=c2sc3c(C)ccc(OC)c3n2C)cc1OC | i | i | -7.7* | i | i | 86* | 50*
Cc1cc(Cl)c(S(=O)(=O)NC2CCCC2)cc1OCC(N)=O | i | i | i | i | i | . | .
